Results reported in ChEMBL document CHEMBL1155007, “Synthesis and monoamine transporter binding properties of 2beta-[3'-(substituted benzyl)isoxazol-5-yl]- and 2beta-[3'-methyl-4'-(substituted phenyl)isoxazol-5-yl]-3beta-(substituted phenyl)tropanes” (Bioorg Med Chem, 2008).

Assays:
[1] = biological target: Sodium-dependent noradrenaline transporter (Homo sapiens, UniProt P23975); experiment: Displacement of [3H]nisoxetine from NET
[2] = biological target: Sodium-dependent serotonin transporter (Homo sapiens, UniProt P31645); experiment: Displacement of [3H]paroxetine from 5HTT
Sodium-dependent serotonin transporter, sequence (P31645 whole entry): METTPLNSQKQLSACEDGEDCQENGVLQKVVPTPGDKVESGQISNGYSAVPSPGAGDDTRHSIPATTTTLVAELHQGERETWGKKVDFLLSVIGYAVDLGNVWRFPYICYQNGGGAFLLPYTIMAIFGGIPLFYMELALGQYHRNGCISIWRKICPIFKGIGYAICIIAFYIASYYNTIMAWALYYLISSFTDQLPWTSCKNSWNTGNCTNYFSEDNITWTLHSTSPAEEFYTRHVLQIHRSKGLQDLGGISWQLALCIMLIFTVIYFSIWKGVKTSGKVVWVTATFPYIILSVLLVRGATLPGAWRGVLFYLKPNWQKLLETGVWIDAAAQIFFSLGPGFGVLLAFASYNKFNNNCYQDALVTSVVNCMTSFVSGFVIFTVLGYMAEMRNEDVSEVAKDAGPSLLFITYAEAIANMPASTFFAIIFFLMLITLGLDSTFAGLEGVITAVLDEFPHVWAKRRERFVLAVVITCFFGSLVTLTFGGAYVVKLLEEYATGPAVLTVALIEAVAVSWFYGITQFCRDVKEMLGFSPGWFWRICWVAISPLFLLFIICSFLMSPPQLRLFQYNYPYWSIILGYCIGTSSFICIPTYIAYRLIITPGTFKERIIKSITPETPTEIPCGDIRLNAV
How it was run: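 Competitive radioligand binding at the serotonin transporter, with 0.2 nM [3H]paroxetine as the final radioligand concentration. Compounds were tested as HCl salts. Values are means ± standard error of three or four experiments, each run in duplicate.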

[3] = biological target: Sodium-dependent dopamine transporter (Homo sapiens, UniProt Q01959); experiment: Displacement of [3H]WIN-35428 from DAT
Sodium-dependent dopamine transporter, sequence (Q01959 whole entry): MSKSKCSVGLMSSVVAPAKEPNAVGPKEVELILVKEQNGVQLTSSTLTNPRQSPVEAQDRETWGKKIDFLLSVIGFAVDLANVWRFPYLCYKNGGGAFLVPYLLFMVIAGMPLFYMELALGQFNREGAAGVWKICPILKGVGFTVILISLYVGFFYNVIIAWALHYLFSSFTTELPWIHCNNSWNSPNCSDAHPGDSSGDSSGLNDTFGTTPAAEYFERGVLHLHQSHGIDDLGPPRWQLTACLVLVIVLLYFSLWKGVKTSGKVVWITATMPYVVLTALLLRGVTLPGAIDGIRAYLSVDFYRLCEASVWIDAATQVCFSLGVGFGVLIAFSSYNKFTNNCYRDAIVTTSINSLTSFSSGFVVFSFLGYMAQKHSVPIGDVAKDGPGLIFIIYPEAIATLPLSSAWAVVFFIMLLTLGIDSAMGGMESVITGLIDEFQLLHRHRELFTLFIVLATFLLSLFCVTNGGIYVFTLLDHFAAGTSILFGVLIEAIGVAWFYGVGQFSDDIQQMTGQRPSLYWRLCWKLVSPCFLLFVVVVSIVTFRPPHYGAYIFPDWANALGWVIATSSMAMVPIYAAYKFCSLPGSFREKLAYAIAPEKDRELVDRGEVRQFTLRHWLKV
How it was run: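 Competitive radioligand binding at the dopamine transporter, with 0.5 nM [3H]WIN35,428 as the final radioligand concentration. Compounds were tested as HCl salts. Values are means ± standard error of three or four experiments, each run in duplicate.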

Sodium-dependent noradrenaline transporter, sequence (P23975 whole entry): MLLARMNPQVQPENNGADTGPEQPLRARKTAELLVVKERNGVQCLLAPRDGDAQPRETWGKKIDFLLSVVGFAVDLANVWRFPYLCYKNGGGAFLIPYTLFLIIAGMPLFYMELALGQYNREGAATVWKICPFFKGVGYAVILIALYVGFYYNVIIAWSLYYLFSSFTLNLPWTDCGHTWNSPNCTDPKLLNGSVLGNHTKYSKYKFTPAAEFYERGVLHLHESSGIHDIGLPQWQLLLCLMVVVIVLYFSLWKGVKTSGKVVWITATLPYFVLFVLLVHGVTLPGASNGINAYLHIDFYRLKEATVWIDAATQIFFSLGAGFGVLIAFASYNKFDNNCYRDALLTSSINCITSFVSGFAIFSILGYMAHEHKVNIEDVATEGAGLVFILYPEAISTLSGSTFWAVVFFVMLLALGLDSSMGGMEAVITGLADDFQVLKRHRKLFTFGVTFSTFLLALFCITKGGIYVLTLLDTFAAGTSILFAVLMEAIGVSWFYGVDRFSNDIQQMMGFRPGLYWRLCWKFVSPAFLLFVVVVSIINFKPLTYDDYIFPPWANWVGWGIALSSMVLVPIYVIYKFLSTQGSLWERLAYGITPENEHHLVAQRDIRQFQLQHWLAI

Row | Compound | Ki [1] [nM] | Ki [2] [nM] | IC50 [3] [nM]
1 | COc1ccc(-c2cc([C@@H]3C4CCC(C[C@@H]3c3ccc(Cl)cc3)N4C)on2)cc1 (some centres not stated) | 454 | 535 | 1.57
2 | COc1ccc(-c2cc([C@@H]3C4CCC(C[C@@H]3c3ccc(C)cc3)N4C)on2)cc1 (some centres not stated) | 455 | 366 | 3.93
3 | Cc1ccc([C@H]2CC3CCC([C@H]2c2onc(C)c2-c2ccc(Cl)cc2)N3C)cc1 (some centres not stated) | 519 | 864 | 65.7
4 | COc1ccc(-c2c(C)noc2[C@@H]2C3CCC(C[C@@H]2c2ccc(Cl)cc2)N3C)cc1 (some centres not stated) | > 2000 | 1800 | 81.6
5 | Cc1ccc(-c2cc([C@@H]3C4CCC(C[C@@H]3c3ccc(Cl)cc3)N4C)on2)cc1 (some centres not stated) | 1030 | 522 | 4.09
6 | Cc1ccc([C@H]2CC3CCC([C@H]2c2cc(-c4ccc(F)cc4)no2)N3C)cc1 (some centres not stated) | 552 | > 2000 | 6.45
7 | Cc1ccc([C@H]2CC3CCC([C@H]2c2cc(-c4ccc(Cl)cc4)no2)N3C)cc1 (some centres not stated) | > 2000 | > 2000 | 8.74
8 | Cc1ccc([C@H]2CC3CCC([C@H]2c2onc(C)c2-c2ccc(F)cc2)N3C)cc1 (some centres not stated) | 349 | > 2000 | 76
9 | Cc1noc([C@@H]2C3CCC(C[C@@H]2c2ccc(Cl)cc2)N3C)c1-c1ccc(Cl)cc1 (some centres not stated) | 788 | 387 | 68.7
10 | Cc1ccc([C@H]2CC3CCC([C@H]2c2cc(Cc4ccc(F)cc4)no2)N3C)cc1 (some centres not stated) | 454 | 113 | 5.9
11 | Cc1ccc([C@H]2CC3CCC([C@H]2c2cc(Cc4ccc(Cl)cc4)no2)N3C)cc1 (some centres not stated) | 840 | 85 | 22.2
12 | Cc1ccc(Cc2cc([C@@H]3C4CCC(C[C@@H]3c3ccc(C)cc3)N4C)on2)cc1 (some centres not stated) | 770 | 89.7 | 6.9
13 | COc1ccc(Cc2cc([C@@H]3C4CCC(C[C@@H]3c3ccc(Cl)cc3)N4C)on2)cc1 (some centres not stated) | 347 | 14.4 | 6.1
14 | COc1ccc(Cc2cc([C@@H]3C4CCC(C[C@@H]3c3ccc(C)cc3)N4C)on2)cc1 (some centres not stated) | 357 | 41.1 | 9.6
15 | COc1ccc(-c2c(C)noc2[C@@H]2C3CCC(C[C@@H]2c2ccc(C)cc2)N3C)cc1 (some centres not stated) | 1300 | > 2000 | 119
16 | CN1C2CCC1[C@@H](c1cc(Cc3ccc(F)cc3)no1)[C@@H](c1ccc(Cl)cc1)C2 (some centres not stated) | 435 | 72 | 8.6
17 | Cc1ccc(-c2c(C)noc2[C@@H]2C3CCC(C[C@@H]2c2ccc(C)cc2)N3C)cc1 (some centres not stated) | > 2000 | 1000 | 173
18 | CN1C2CCC1[C@@H](c1cc(-c3ccc(F)cc3)no1)[C@@H](c1ccc(Cl)cc1)C2 (some centres not stated) | 553 | 660 | 1.86
19 | Cc1noc([C@@H]2C3CCC(C[C@@H]2c2ccc(Cl)cc2)N3C)c1-c1ccc(F)cc1 (some centres not stated) | 466 | 908 | 111
20 | Cc1ccc(-c2cc([C@@H]3C4CCC(C[C@@H]3c3ccc(C)cc3)N4C)on2)cc1 (some centres not stated) | > 2000 | > 2000 | 13
21 | CN1C2CCC1[C@@H](c1cc(-c3ccc(Cl)cc3)no1)[C@@H](c1ccc(Cl)cc1)C2 (some centres not stated) | > 2000 | > 2000 | 6.42
22 | Cc1ccc(-c2c(C)noc2[C@@H]2C3CCC(C[C@@H]2c2ccc(Cl)cc2)N3C)cc1 (some centres not stated) | > 2000 | 297 | 135
23 | Cc1ccc(Cc2cc([C@@H]3C4CCC(C[C@@H]3c3ccc(Cl)cc3)N4C)on2)cc1 (some centres not stated) | 1100 | 42.9 | 22.1
24 | CN1C2CCC1[C@@H](c1cc(Cc3ccc(Cl)cc3)no1)[C@@H](c1ccc(Cl)cc1)C2 (some centres not stated) | 677 | 79 | 17.5
